# In PubChem BioAssay:
# The source made the active and inactive calls. Unless noted, no rule for the calls is given here.
# How the values were obtained:
# [1] = molecular target: Pantothenate synthetase (Mycobacterium tuberculosis (strain ATCC 25618 / H37Rv)) (UniProt P9WIL5); experiment: Recombinant Mtb pantothenate synthetase (PanC) inhibitors, coupled enzyme, confirmatory (AID 375); conditions: coupled enzyme assay; at 10 µM, stronger effect = higher value;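 also: 0% = full reaction with vehicle and 100% = no enzyme background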
# [2] = reducers of endogenous Her2 protein level, primary screen, SKBR3 breast tumor cells, AlphaScreen, ATP viability (AID 461;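 active = Her2 level under about 52% in both replicate screens, with viability over 70% of control, limit read from the data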;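 as to Her2 level: lower value means less Her2 protein in the cells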;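 as to viability: percent of carrier control wells set as 100% viability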); conditions: 18-24 h, measured here: SKBR3 viability, ATP luminescence, at 10 µM
# [3] = molecular target: Receptor tyrosine-protein kinase erbB-2 (Homo sapiens) (UniProt P04626); experiment: as above; conditions: 18-24 h, at 10 µM, stronger effect = lower value
# [4] = SK-BR-3 cell growth inhibitors, pilot screen, 24 h, human (AID 572;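 active = viability at or below 10% of carrier control in both of two separate runs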;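 also: compound exposure lasted between 18 and 24 h rather than exactly 24 h; 100% = carrier-treated control wells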); conditions: SK-BR-3 viability, CellTiter-Glo luminescence, at 10 µM, stronger effect = lower value
# [5] = HUVEC growth inhibition – cell-based, human, primary screen (AID 575;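 active = viability at or below 30% in both replicate assays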;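 also: 100% = median of untreated cell wells with 0.1% DMSO on each plate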); conditions: HUVEC proliferation, CellTiter-Glo luminescence, 72 h; at 10 µM; stronger effect = lower value
# In short: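 Assay system: primary human umbilical vein endothelial cells / Buffer or medium: endothelial basal medium with 2% FBS plus growth supplements / Compound dosing: one dose, 10 µM final, 0.1% DMSO / Timing: 72 h treatment at 37 °C / Signal: CTG luminescence / Benchmarks: 32 DMSO-only cell-control wells (high), 32 MePR drug-control wells (low) per plate / Plate: collagen-coated 384-well format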
# [6] = growth inhibitors of H69AR lung tumor, primary screen, human, duplicate replicates (AID 580;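 active = viability at or under a set limit in both replicates, limit being median viability minus 3 SD, cut at about 48% in these data, passing the limit was not always enough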;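 also: 100% = mean luminescence of untreated wells and 0% = no signal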); conditions: H69AR lung tumor cells viability, ATP luminescence, 72 h; at 10 µM; stronger effect = lower value
# [7] = reversal of MRP1-mediated doxorubicin resistance, pilot screen, H69AR cells, doxorubicin co-treatment (AID 601;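 active = viability loss from added drug above about 55%, and viability with drug at most 40%, in both replicates, limit read from the data, passing the limit was not always enough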); conditions: CellTiter-Glo, 72 h, at 10 µM; for differential viability (reversal): stronger effect = higher value
# [8] = 384-well plate pilot, post-Golgi transport modulator project, inhibition of yeast transport mutant growth (AID 636; in the data active = inhibition above about 31%); conditions: absorbance 615 nm, about 18 h, stronger effect = higher value
# [9] = growth suppression of yeast trafficking mutant, preliminary HTS, modulators of trafficking downstream of Golgi apparatus project, 1536-format plate, OD 615 nm (AID 637; in the data active = inhibition above about 30%); conditions: yeast transport mutant growth, absorbance 615 nm, 18 h; stronger effect = higher value
# [10] = H69AR cells + 2 uM doxorubicin, measured here: viability with 2 uM doxorubicin, stronger effect = lower value
# [11] = H69AR cells, compound alone cytotoxicity
# Sequence of Receptor tyrosine-protein kinase erbB-2 (Homo sapiens) (P04626 whole entry, looked up): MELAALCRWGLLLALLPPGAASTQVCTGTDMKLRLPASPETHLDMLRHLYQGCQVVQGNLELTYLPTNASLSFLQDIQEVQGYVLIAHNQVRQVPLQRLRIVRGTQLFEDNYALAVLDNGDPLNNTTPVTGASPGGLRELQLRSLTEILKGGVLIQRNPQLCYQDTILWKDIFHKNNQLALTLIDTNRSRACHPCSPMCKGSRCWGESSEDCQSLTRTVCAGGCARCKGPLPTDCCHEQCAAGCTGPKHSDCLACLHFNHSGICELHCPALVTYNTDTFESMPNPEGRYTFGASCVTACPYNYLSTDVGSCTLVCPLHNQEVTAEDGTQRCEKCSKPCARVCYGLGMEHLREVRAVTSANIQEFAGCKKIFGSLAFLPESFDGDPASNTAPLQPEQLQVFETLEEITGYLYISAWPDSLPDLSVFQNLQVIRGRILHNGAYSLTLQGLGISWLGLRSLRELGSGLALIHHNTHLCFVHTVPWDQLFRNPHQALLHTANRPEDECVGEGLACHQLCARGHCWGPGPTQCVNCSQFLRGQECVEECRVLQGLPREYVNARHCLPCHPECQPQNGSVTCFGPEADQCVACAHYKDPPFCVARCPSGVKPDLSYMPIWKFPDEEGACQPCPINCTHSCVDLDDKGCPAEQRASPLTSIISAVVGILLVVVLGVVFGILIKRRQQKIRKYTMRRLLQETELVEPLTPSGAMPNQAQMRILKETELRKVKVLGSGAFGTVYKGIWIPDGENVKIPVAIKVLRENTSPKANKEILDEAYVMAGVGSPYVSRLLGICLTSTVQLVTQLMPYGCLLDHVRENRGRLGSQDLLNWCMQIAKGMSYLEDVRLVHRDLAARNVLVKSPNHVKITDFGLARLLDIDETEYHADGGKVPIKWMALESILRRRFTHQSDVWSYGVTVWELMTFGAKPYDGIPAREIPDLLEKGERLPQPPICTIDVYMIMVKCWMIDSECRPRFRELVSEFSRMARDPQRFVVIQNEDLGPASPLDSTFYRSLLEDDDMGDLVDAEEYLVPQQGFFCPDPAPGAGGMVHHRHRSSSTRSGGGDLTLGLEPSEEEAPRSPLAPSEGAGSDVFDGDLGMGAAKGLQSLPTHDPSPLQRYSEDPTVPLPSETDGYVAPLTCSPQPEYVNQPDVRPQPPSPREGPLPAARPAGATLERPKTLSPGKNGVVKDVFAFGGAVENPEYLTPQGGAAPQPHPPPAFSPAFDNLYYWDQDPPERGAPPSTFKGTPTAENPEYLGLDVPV
# Sequence of Pantothenate synthetase (Mycobacterium tuberculosis (strain ATCC 25618 / H37Rv)) (P9WIL5 whole entry, looked up): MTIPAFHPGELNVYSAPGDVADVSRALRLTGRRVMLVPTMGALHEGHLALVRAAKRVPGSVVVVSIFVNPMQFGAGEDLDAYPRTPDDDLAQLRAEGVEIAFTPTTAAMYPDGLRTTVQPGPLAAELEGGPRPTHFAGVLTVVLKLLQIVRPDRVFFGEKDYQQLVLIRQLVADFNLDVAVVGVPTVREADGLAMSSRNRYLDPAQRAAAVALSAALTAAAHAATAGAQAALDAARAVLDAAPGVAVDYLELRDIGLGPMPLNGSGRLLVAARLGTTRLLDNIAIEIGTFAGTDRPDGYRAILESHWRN
smiles,measurement,setting,value
Cc1onc(-c2ccccc2)c1C(=O)N1CCN(C(=O)c2ccco2)CC1,inhibition,[1],0% (inactive)
O=C1CC(N2CCC(C(=O)N3CCCCC3)CC2)C(=O)N1 (stereo not drawn),inhibition,[1],11% (inactive)
CCCCCn1c(=O)[nH]c2cc(C(=O)NCCN3CCOCC3)ccc2c1=O,inhibition,[1],1% (inactive)
O=C(O)C1CC=CCC1C(=O)Nc1cccc(F)c1 (stereo not drawn),inhibition,[1],3% (inactive)
CCC(=O)N1CCN(c2nc(-c3ccccc3)c3c(c2C#N)CCCC3)CC1,inhibition,[1],4% (inactive)
Cn1c(=O)cc(SCC(=O)NCc2cccnc2)c2ccccc21,inhibition,[1],4% (inactive)
N#CCCCCn1c(-c2cncs2)nc2ccccc21,inhibition,[1],0% (inactive)
CC(C)N(O)C(=O)NC(C)(C)C,inhibition,[1],6% (inactive)
CC12C(=O)N(CCC(=O)O)C(=O)C1C1C=CC2C1 (stereo not drawn),inhibition,[1],0% (inactive)
COc1ccc(N2CCN(Cc3nc4c(c(=O)n(C)c(=O)n4C)n3Cc3ccccc3C)CC2)cc1,inhibition,[1],7% (inactive)
COc1cc(NC(=O)C2CC(c3cccc(OC)c3OC)=NO2)cc(OC)c1OC (stereo not drawn),inhibition,[1],0% (inactive)
COc1ccccc1-c1nnc2sc(-c3ccc(N(C)C)cc3)nn12,inhibition,[1],5% (inactive)
Cn1c(=N)c(S(=O)(=O)c2ccccc2)cc2c(=O)n3ccccc3nc21,inhibition,[1],2% (inactive)
COc1ccc(-c2[nH]nc3c2C(c2ccncc2)C(C#N)=C(N)O3)cc1 (stereo not drawn),inhibition,[1],0% (inactive)
CC1(C)O[C@@H]2C[C@H]3[C@@H]4CCC5=CC(=O)C=C[C@]5(C)[C@@]4(F)[C@@H](O)C[C@]3(C)[C@]2(C(=O)CO)O1,inhibition,[1],2% (inactive)
O=C(Nc1ccc2c(c1)OCO2)c1ccc(Br)c(S(=O)(=O)N2CCCC2)c1,inhibition,[1],1% (inactive)
COC(=O)c1cc(-c2c(C)oc3cc(O)ccc3c2=O)c(C)o1,inhibition,[1],3% (inactive)
CCCn1c(OC)nc2c1c(=O)n(C)c(=O)n2C,inhibition,[1],0% (inactive)
CCOc1ccc2[nH]c(C)cc(=O)c2c1,inhibition,[1],0% (inactive)
Cc1ccc(S(=O)(=O)N2CCCC(C(=O)NC3=NCCS3)C2)cc1 (stereo not drawn),inhibition,[1],12% (inactive)
Clc1ccccc1OCc1nn2c(-c3ccncc3)nnc2s1,inhibition,[1],0% (inactive)
Cc1c(NS(=O)(=O)c2ccc3c(c2)n(C)c(=O)n3C)c(=O)n(-c2ccccc2)n1C,inhibition,[1],2% (inactive)
CCOC(=O)c1ccc(NC(=O)CCc2nc(-c3ccc(C)cc3)no2)cc1,inhibition,[1],0% (inactive)
Nn1c(SCc2csc(-c3ccccc3)n2)nnc1-c1cccs1,inhibition,[1],0% (inactive)
Cc1cc(C)nc(N2CCCC(C(=O)Nc3ccc4c(c3)OCO4)C2)n1 (stereo not drawn),inhibition,[1],0% (inactive)
COc1cccc(Oc2cn[nH]c2-c2ccc(O)cc2O)c1,inhibition,[1],0% (inactive)
O=C(CSCc1cnn(-c2ccccc2)c1-n1cccc1)NCC1CCCO1 (stereo not drawn),inhibition,[1],4% (inactive)
COc1cccc(CN(C(=O)c2cc3ccccc3oc2=O)C2CC2)c1,inhibition,[1],8% (inactive)
Cc1nc2c(c(=O)n1CC1CCCO1)c1nc3ccccc3nc1n2CC(C)C (stereo not drawn),inhibition,[1],0% (inactive)
Cc1nc2ccc(NC(=O)NCc3ccco3)cc2s1,inhibition,[1],0% (inactive)
CCCCCCn1c(SCC(=O)OC)nc2c1c(=O)[nH]c(=O)n2C,inhibition,[1],0% (inactive)
Cc1oc2ccc(OC(=O)N(C)C)cc2c1C(=O)OC(C)C,inhibition,[1],0% (inactive)
same,viability,[2],96%
same,Her2 level,[3],87.5% (inactive)
same,viability,[4],96% (inactive)
same,viability,[5],92.4% (inactive)
same,viability,[6],107% (inactive)
same,differential viability (reversal),[7]; H69AR cells + 2 uM doxorubicin,11.3% (inactive)
same,viability,[7]; [10],95.8%
same,viability,[7]; [11],107%
same,inhibition,[8],-3.24% (inactive)
same,inhibition,[9],10.2% (inactive)
Cc1ccc(OCC(=O)NCCN2CCN(C(=O)COc3ccc(C)cc3)CC2)cc1,inhibition,[1],0% (inactive)
same,viability,[2],124%
same,Her2 level,[3],106% (inactive)
same,viability,[4],124% (inactive)
same,viability,[5],88.5% (inactive)
same,viability,[6],95.2% (inactive)
same,differential viability (reversal),[7]; H69AR cells + 2 uM doxorubicin,1.29% (inactive)
same,viability,[7]; [10],93.9%
same,viability,[7]; [11],95.2%
same,inhibition,[8],-1.76% (inactive)
same,inhibition,[9],-5.56% (inactive)
Cn1c(C(=O)N2CCC3(CC2)OCCO3)cc2c(=O)n(C)c3ccccc3c21,inhibition,[1],0% (inactive)
same,viability,[2],108%
same,Her2 level,[3],82.5% (inactive)
same,viability,[4],108% (inactive)
same,viability,[5],80.2% (inactive)
same,viability,[6],80.6% (inactive)
same,differential viability (reversal),[7]; H69AR cells + 2 uM doxorubicin,-5.79% (inactive)
same,viability,[7]; [10],86.4%
same,viability,[7]; [11],80.6%
same,inhibition,[8],-3.82% (inactive)
same,inhibition,[9],-5.45% (inactive)
CCOc1ccc(Br)c(C2(O)CC(C)N(C)CC2C)c1 (stereo not drawn),inhibition,[1],1% (inactive)
same,viability,[2],80.5%
same,Her2 level,[3],80.5% (inactive)
same,viability,[4],80.5% (inactive)
same,viability,[5],68.2% (inactive)
same,viability,[6],96.7% (inactive)
same,differential viability (reversal),[7]; H69AR cells + 2 uM doxorubicin,19.5% (inactive)
same,viability,[7]; [10],77.1%
same,viability,[7]; [11],96.7%
same,inhibition,[8],-6% (inactive)
same,inhibition,[9],-1.48% (inactive)
Nc1ccccc1C(=O)OC1CSC1,inhibition,[1],0% (inactive)
same,viability,[2],132%
same,Her2 level,[3],110% (inactive)
same,viability,[4],132% (inactive)
same,viability,[5],105% (inactive)
same,viability,[6],89.2% (inactive)
same,differential viability (reversal),[7]; H69AR cells + 2 uM doxorubicin,0.43% (inactive)
same,viability,[7]; [10],88.7%
same,viability,[7]; [11],89.2%
same,inhibition,[8],-2.53% (inactive)
same,inhibition,[9],1.45% (inactive)
COc1ccc(OC)c(C2=NOC(C(=O)N3CCC4(CC3)OCCO4)C2)c1 (stereo not drawn),inhibition,[1],7% (inactive)
same,viability,[2],106%
same,Her2 level,[3],99% (inactive)
same,viability,[4],106% (inactive)
same,viability,[5],103% (inactive)
same,viability,[6],99% (inactive)
same,differential viability (reversal),[7]; H69AR cells + 2 uM doxorubicin,13% (inactive)
same,viability,[7]; [10],86%
same,viability,[7]; [11],99%
same,inhibition,[8],-6.49% (inactive)
same,inhibition,[9],0.5% (inactive)
CN1CCN(C(=O)OC2c3nccnc3C(=O)N2c2ccc(Cl)cn2)CC1 (stereo not drawn),inhibition,[1],8% (inactive)
same,viability,[2],91.5%
same,Her2 level,[3],108% (inactive)
same,viability,[4],91.5% (inactive)
same,viability,[5],106% (inactive)
same,viability,[6],94.1% (inactive)
same,differential viability (reversal),[7]; H69AR cells + 2 uM doxorubicin,-3.97% (inactive)
same,viability,[7]; [10],98.1%
same,viability,[7]; [11],94.1%
Cc1nn(Cc2ccccc2Cl)c(Cl)c1C(=O)OCC(=O)NCc1ccco1,inhibition,[1],0% (inactive)
same,viability,[2],85%
same,Her2 level,[3],76% (inactive)
same,viability,[4],85% (inactive)
same,viability,[5],98.6% (inactive)
same,viability,[6],85.6% (inactive)
same,differential viability (reversal),[7]; H69AR cells + 2 uM doxorubicin,-6.68% (inactive)
same,viability,[7]; [10],92.3%
same,viability,[7]; [11],85.6%
same,inhibition,[8],-3.2% (inactive)
same,inhibition,[9],-0.82% (inactive)
CN1CCC(N(C)c2ncnc3ccc(Br)cc23)CC1,inhibition,[1],0% (inactive)
same,viability,[2],100%
same,Her2 level,[3],99.5% (inactive)
same,viability,[4],100% (inactive)
same,viability,[5],78.5% (inactive)
same,viability,[6],87.9% (inactive)
same,differential viability (reversal),[7]; H69AR cells + 2 uM doxorubicin,-25.8% (inactive)
same,viability,[7]; [10],114%
same,viability,[7]; [11],87.9%
same,inhibition,[8],-6.1% (inactive)
same,inhibition,[9],0.79% (inactive)
